Measurements: PMC2854536 (Clinical cancer research : an official journal of the …, 2009)

Key:
[1] = test system: CD95; experiment: Immunohistochemistry of Matrigel plug vasculature, CD95; format: in vivo, nude mice; conditions: Matrigel plugs with bFGF (Fig. 6A)
[2] = test system: bFGF-induced angiogenesis; experiment: Matrigel plug assay; format: in vivo, nude mice; conditions: Matrigel plug with bFGF (Fig. 3C bottom)
[3] = test system: bFGF/VEGF-induced angiogenesis; experiment: Directed In Vivo Angiogenesis Assay; parameters: species or system nude mice
How it was run: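 Angioreactors filled with basement membrane extract holding bFGF/VEGF mix plus test peptide, or peptide alone, implanted subcutaneously in both flanks of nude mice, four per animal. PEDF 20 nM and 34-mer 100 nM served as controls. Recovered cells were FITC-lectin labelled and fluorescence read as relative EC invasion. Three independent experiments, normalised to negative control, averaged.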

[4] = test system: endothelial cells; experiment: Cytotoxicity in a 4-hour assay; format: cell-based, Human; conditions: P14 at concentrations above 10 nM, data not shown
[5] = test system: HMVEC cells; experiment: Endothelial cell apoptosis, TUNEL assay; format: cell-based, Human; conditions: overnight, 0.2% FBS, no bFGF, PEDF 10 nM, 34-mer 100 nM (Fig. 2C)
How it was run: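 Confluent HMVECs (passages 6–9) on coverslips were treated overnight with test peptide in MCDB131 with 0.2% FBS, with or without bFGF 20 ng/ml. PEDF 10 nM and 34-mer 100 nM were controls. TUNEL staining with propidium iodide counterstain. In 3–5 10X fields, TUNEL-positive and total PI-positive cells were counted to give % apoptotic cells.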

34-mer: PEDF anti-angiogenic N-terminal surface epitope, amino acid residues 24–57; parental peptide (SPPEEGSPDPDSTGALVEEEDPFFKVPVNKLAAA; UniProt P36955 24-57, looked up, fragment)
CD95 staining of microvessels [1]: majority of the microvessels stained positive
EC apoptosis by in situ TUNEL [2]: induced significant levels of EC apoptosis

P14: PEDF-derived peptide, residues 43–57 of PEDF molecule, acetylated at the N-terminus and amidated at the C-terminus (Ac-EDPFFKVPVNKLAAA-NH2; UniProt P36955 43-57, looked up, fragment)
angiogenic activity of the peptide alone ([3]; DIVAA, without bFGF/VEGF, P<0.05): pro-angiogenic
cytotoxicity [4]: slightly cytotoxic

P23: PEDF-derived peptide, residues 34–57, acetylated at the N-terminus and amidated at the C-terminus (Ac-DSTGALVEEEDPFFKVPVNKLAAA-NH2; UniProt P36955 34-57, looked up, fragment)
cytotoxicity [4]: no cytotoxic activity

B1: PEDF: Pigment epithelial-derived factor, native protein, a potent angiogenesis inhibitor (protein, UniProt P36955 20-418, looked up)
Pigment epithelium-derived …: QNPASPPEEGSPDPDSTGALVEEEDPFFKVPVNKLAAAVSNFGYDLYRVRSSTSPTTNVLLSPLSVATALSALSLGAEQRTESIIHRALYYDLISSPDIHGTYKELLDTVTAPQKNLKSASRIVFEKKLRIKSSFVAPLEKSYGTRPRVLTGNPRLDLQEINNWVQAQMKGKLARSTKEIPDEISILLLGVAHFKGQWVTKFDSRKTSLEDFYLDEERTVRVPMMSDPKAVLRYGLDSDLSCKIAQLPLTGSMSIIFFLPLKVTQNLTLIEESLTSEFIHDIDRELKTVQAVLTVPKLKLSYEGEVTKSLQEMKLQSLFDSPDFSKITGKPIKLTQVEHRAGFEWNEDGAGTTPSPGLQPAHLTFPLDYHLNQPFIFVLRDTDTGALLFIGKILDPRGP
level of vascularization reached ([3]; DIVAA with bFGF/VEGF mix, P=0.006 (PEDF) and 0.01 (P18)): to the level of BME
effect on stress-induced apoptosis in low serum [5]: no effect
